High-throughput results: PubChem, The Scripps Research Institute Molecular Screening Center
OX1R antag-1: blocks the human orexin 1 receptor | inhibition, % at 5 µM | 0.43% of 330,000 active | CHO/OX1R cells, Fluo-8 calcium fluorescence, orexin A;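 active means inhibition above its plate's threshold, mean inhibition of all tested compounds on the plate plus 3 SD, cut at about 37% in these data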;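 further: 0% = orexin A challenge wells and 100% = SB-334867-A antagonist wells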
Target sequence (O43613 whole entry, looked up): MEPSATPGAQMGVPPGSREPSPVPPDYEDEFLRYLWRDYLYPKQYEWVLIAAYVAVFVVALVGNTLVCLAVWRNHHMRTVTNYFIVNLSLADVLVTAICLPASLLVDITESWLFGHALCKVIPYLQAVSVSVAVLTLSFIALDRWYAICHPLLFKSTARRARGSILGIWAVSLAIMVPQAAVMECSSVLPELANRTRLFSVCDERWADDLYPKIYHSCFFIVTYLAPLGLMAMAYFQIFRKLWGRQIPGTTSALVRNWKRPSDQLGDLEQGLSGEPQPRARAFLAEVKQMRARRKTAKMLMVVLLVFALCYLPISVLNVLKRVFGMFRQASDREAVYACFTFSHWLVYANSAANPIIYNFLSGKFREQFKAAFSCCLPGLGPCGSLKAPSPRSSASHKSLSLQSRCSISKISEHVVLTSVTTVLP
CHO parental Ca: signal in parental CHO cells, OX1R antagonist counter-screen | inhibition, % at 5.6 µM | parental CHO-K1, ATP-induced calcium, Fluo-8 fluorescence | 0.63% of 330,000 active | AID 463079;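 active means inhibition above that plate's mean sample inhibition plus 3 SD, cut at about 26% in these data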;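 further: 0% = ATP-challenged DMSO wells and 100% = DMSO wells without ATP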
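Material: parental CHO cells / Compound: single nominal dose of 5.6 µM per compound / Signal: Fluo-8 fluorescence / Replicates: singlicate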
GPR7 antag: human neuropeptides B/W receptor 1 antagonism. P48145. GPR7-expressing cells, fluorescence antagonist assay. inhibition, % at 4.4 µM. 1.1% of 290,000 active. AID 1861; in the data active means inhibition above about 16%, passing the limit was not always enough;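 further: cells stimulated with the agonist NPW; 0% = agonist with vehicle and 100% = vehicle without agonist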
Target sequence (P48145 whole entry, looked up): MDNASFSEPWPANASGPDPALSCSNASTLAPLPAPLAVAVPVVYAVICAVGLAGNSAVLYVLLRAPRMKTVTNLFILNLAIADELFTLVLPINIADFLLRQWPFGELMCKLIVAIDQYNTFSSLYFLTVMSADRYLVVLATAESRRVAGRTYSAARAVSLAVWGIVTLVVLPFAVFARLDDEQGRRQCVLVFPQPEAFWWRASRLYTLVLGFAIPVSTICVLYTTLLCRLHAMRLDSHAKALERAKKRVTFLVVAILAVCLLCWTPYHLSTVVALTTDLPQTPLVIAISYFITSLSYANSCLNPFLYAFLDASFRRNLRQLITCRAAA
TAAR1 antagonist: human TAAR1 antagonism. AID 624466. 1.5% of 360,000 active. CHO RD-HGA16 TAAR1, Fluo-8 calcium fluorescence, antagonist. Q96RJ0. inhibition, % at 3 µM;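 active means inhibition above a per-plate cutoff, the mean inhibition of test compounds on that plate plus 3 SD, cut at about 49% in these data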;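 further: 0% = DMSO plus EC80 beta-PEA response and 100% = DMSO alone without agonist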
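test system = CHO RD-HGA16 cells bearing hTAAR1 | replication = singlicate | controls = DMSO-only wells and EC80 β-PEA-stimulated wells | reagent = EC80 β-phenethylamine stimulus | read-out basis = percent inhibition of PEA-evoked calcium signal, max/basal emission ratio | schedule = seeding 17-24 h prior, 75-min 37 °C, 30-min RT dye loading | signal = kinetic Fluo-8 calcium fluorescence measurement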
OX1R antag-2: blocks the human orexin 1 receptor; O43613; OX1R-expressing cells, FRET antagonist read-out; inhibition, % at 6.6 µM; 1.8% of 330,000 active; in the data active means inhibition mostly above about 38%, no sharp cut-off; inactive means mostly below about 40%;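 further: 0% = agonist challenge alone and 100% = reference antagonist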
TAAR1 ag: agonists of human TAAR1; CHO RD-HGA16 TAAR1, Fluo-8 calcium fluorescence; vehicle wells 0%, saturating PEA agonist 100%; Q96RJ0; activation, % at 3 µM; AID 624467; 0.99% of 360,000 active;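 active means activation above the mean activation of all test compounds in the run plus 3 SD, cut at about 38% in these data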
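Repeats: no replicates (n 1) | Material: CHO-derived RD-HGA16 cells with stable Gα16 and human TAAR1 | Technique: Kinetic Fluo-8 calcium fluorescence | Schedule: 17-24 h seeding, 75 min 37 °C dye, 30 min RT | Evaluation: % activation from peak over basal fluorescence ratio, DMSO-to-PEA scaled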
OX1R HTRF confirm: OX1R (human) antagonism, HTRF confirmed; shares compounds with OX1R antag-2; OX1R-expressing cells, HTRF antagonist assay; inhibition, % at 6.6 µM; 49% of 1,800 active; in the data active means inhibition above about 55%;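 further: CHO cells expressing OX1R stimulated with orexin A at about EC80; 0% = agonist challenge alone and 100% = reference antagonist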
CHO-K1 HTRF cnt: counter-screen: parental CHO-K1 HTRF response | shares compounds with OX1R antag-2 | parental CHO-K1 cells, HTRF counterscreen | inhibition, % at 6.6 µM | 48% of 1,800 active | AID 493232; in the data active means inhibition above about 17%;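 further: 0% = agonist challenge with vehicle and 100% = vehicle alone without agonist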
Starred values were filed as active, the others as inactive; . = no result given. Compounds with a hit are over-represented: about 4.5% of the library has one in this group of screens.

SMILES | OX1R antag-1 | CHO parental Ca | GPR7 antag | TAAR1 antagonist | OX1R antag-2 | TAAR1 ag | OX1R HTRF confirm | CHO-K1 HTRF cnt
COc1cc2c(cc1OC(C)=O)CCCCC2=O | . | . | . | -13.3 | . | -0.5 | . | .
N#CC1=C(N)Oc2c(oc(CO)cc2=O)C1c1cccs1 (stereo not drawn) | -11.0 | -11.2 | -14.5 | -7.0 | 76.8* | 0.6 | 17.8 | 22.0*
CCOc1ccc(N(CC(=O)NCCc2ccc(C)cc2)S(=O)(=O)c2c(C)noc2C)cc1 | -30.8 | -30.7 | -15.1 | -23.2 | 13.7 | 3.2 | . | .
Cc1cc(N2CCNC[C@@H]2C)ccc1N1CCN(Cc2ccccc2)[C@H](C)C1 | . | . | . | -7.9 | . | 9.9 | . | .
O=c1oc2ccccc2cc1-c1cn2ccccc2n1 | -0.3 | 5.9 | -8.7 | 13.2 | 95.3* | 1.7 | 71.9* | 19.8*
Cc1cnc(CN(C)C(=O)c2ccc3oc(Cc4ccc(Cl)cc4)nc3c2)[nH]1 | -7.5 | -17.7 | 4.1 | -6.3 | 2.7 | 4.4 | . | .
CCN(CC)c1ccc(/C=N/NC(=O)CC(C)C)cc1 | -6.8 | 0.9 | 12.9 | 2.0 | 7.3 | 0.8 | . | .
O=C(Nc1nc2ccccc2[nH]1)c1cccc(Cl)c1 | -20.5 | -10.0 | -12.1 | 3.6 | 19.5 | 0.1 | . | .
CCOC(=O)N1CCN(C2=C(NS(=O)(=O)c3ccc(NC(C)=O)cc3)C(=O)c3ccccc3C2=O)CC1 | -4.9 | -10.6 | -9.7 | -17.5 | 82.7* | 4.9 | 58.6* | 83.2*
Cc1nc2c(C(=O)Nc3ccc(N4CCCC(O)C4)cc3)snc2c(=O)[nH]1 (stereo not drawn) | 2.9 | -1.8 | 4.3 | -22.6 | 94.8* | 0.4 | 38.5 | 58.7*
CC(=O)Nc1c([N+](=O)[O-])cc2[nH]c(=O)[nH]c2c1[N+](=O)[O-] | -11.9 | -3.0 | -1.1 | 0.3 | 185.5* | 1.2 | 50.0 | 71.2*
Cc1nn2c3ccccc3nc2c2ccccc12 | 25.0 | -11.3 | -8.8 | -1.2 | 87.7* | 2.0 | 82.8* | -12.1
O=C(CC1Nc2ccccc2NC1=O)NCC1COc2ccccc2O1 (stereo not drawn) | 22.6 | -15.9 | 10.4 | . | 79.0* | . | 64.9* | -0.6
CCCCN1CC(N2CCCC2)CS1(=O)=O (stereo not drawn) | . | . | . | 4.9 | . | 0.1 | . | .
COC(=O)c1ccc2nc(-c3cccc(Cl)c3)c(Cc3ccccc3C(F)(F)F)n2c1 | . | . | . | -19.1 | . | 0.1 | . | .
Nc1nnc(SCC(=O)OCC(=O)Nc2ccc(Br)cc2F)s1 | 7.9 | -5.3 | -14.8 | -4.3 | 1.6 | 11.4 | . | .
Cc1ccc2nsnc2c1S(=O)(=O)NCc1ccncc1 | -12.5 | -10.1 | -6.3 | -18.2 | 102.6* | 11.8 | 30.7 | 36.9*
O=C(NCCN1CCC(n2c(=O)[nH]c3ccccc32)CC1)N1c2ccccc2Sc2ccccc21 | . | . | . | 33.7 | . | 9.6 | . | .
CCCN1CCC(=NNc2ccc(S(N)(=O)=O)cc2[N+](=O)[O-])CC1 | 0.3 | -5.1 | -16.7 | -6.4 | 85.4* | 2.1 | 37.9 | 55.6*
O=C(N/N=C/c1ccc([N+](=O)[O-])cc1)c1ccc2nc[nH]c2c1 | -6.3 | 0.2 | -4.0 | 28.1 | 113.9* | 2.2 | 37.2 | 41.3*
CCOC(=O)N1CCN(CC(O)COc2c(C)cccc2C)CC1 (stereo not drawn) | 15.2 | -4.0 | -7.9 | -16.3 | 3.7 | 1.2 | . | .
CCOC(=O)N1CCN(C(=O)c2cc(COc3cccc(C(C)=O)c3)on2)CC1 | -19.2 | -3.6 | -0.8 | -4.1 | 6.9 | 8.2 | . | .
O=C(CCS(=O)(=O)c1cccc2nonc12)NCCc1ccccc1 | -28.4 | -18.5 | -12.6 | -11.0 | 87.2* | 21.1 | 34.4 | 35.6*
COc1cccc(CNS(=O)(=O)c2ccc3c(c2)N(C)CCO3)c1 | -11.8 | -12.4 | 3.4 | -6.6 | 31.5 | 1.4 | . | .
NC(=S)N=Nc1c(O)[nH]c2ccc(F)cc12 | 5.3 | -2.0 | 3.5 | -0.3 | 83.5* | 3.7 | 45.8 | 35.9*
SMILES | OX1R antag-1 | CHO parental Ca | GPR7 antag | TAAR1 antagonist | OX1R antag-2 | TAAR1 ag | OX1R HTRF confirm | CHO-K1 HTRF cnt
O=C(CN1CCCCCC1)Nc1ccc(F)c(F)c1 | -11.9 | -9.1 | -0.8 | -23.1 | 5.9 | 7.1 | . | .
CCOC(=O)C1CCN(C2=C(NS(=O)(=O)c3ccc(Cl)cc3)C(=O)c3ccccc3C2=O)CC1 | 10.6 | -21.5 | -16.9 | 31.0 | 114.0* | -2.2 | 118.7* | 42.2*
CCN1C(=O)c2ccc(C(=O)Nc3nccs3)cc2C1=O | -13.0 | -23.1 | -12.2 | 17.1 | 89.6* | 3.2 | 28.8 | 29.1*
CC(C)(C)c1ccc(-c2nnc(SC3CCOC3=O)n2Cc2ccccc2)cc1 (stereo not drawn) | -37.0 | -7.9 | 8.1 | 5.3 | 84.2* | -1.0 | 21.1 | 2.2
COc1ccccc1C(=O)NC1CCSc2ccccc21 (stereo not drawn) | -13.4 | -19.0 | 3.2 | -35.0 | 79.7* | 4.2 | 66.3* | -8.3
O=C(N/N=C/c1ccccn1)c1cc([N+](=O)[O-])cc([N+](=O)[O-])c1 | 16.2 | 13.0 | 8.6 | -1.6 | 90.9* | 7.0 | 58.7* | 42.2*
CCN(CC(=O)Nc1ccccc1OC)C(=O)COc1ccc2ccccc2c1 | 14.2 | -19.2 | -6.6 | 4.4 | 97.0* | 3.6 | 66.5* | 3.7
Cn1c(N)c(C(=O)COC(=O)c2ccc([N+](=O)[O-])o2)c(=O)n(C)c1=O | -10.5 | -11.2 | 1.0 | -0.2 | 104.7* | -0.1 | 30.6 | 54.6*
COc1ccc(/C=c2\s/c(=C/C(=O)c3ccc(C)cc3)[nH]c2=O)cc1OC | 11.9 | -9.0 | -4.2 | 35.5 | 82.2* | 18.0 | 84.3* | 18.6*
Cc1nc2ccccn2c1C(=O)N/N=C/c1cc(C)n(-c2ccc(Cl)cc2)c1C | -21.8 | -20.7 | -5.4 | 15.8 | 13.7 | 8.0 | . | .
CN(C)C(CNC(=O)CSc1nc2ccccc2c(=O)n1Cc1ccco1)c1ccccc1 (stereo not drawn) | -26.4 | -18.9 | . | -3.3 | 15.3 | 0.5 | . | .
NS(=O)(=O)c1ccc(NCCCn2ccnc2)c([N+](=O)[O-])c1 | 7.4 | 7.4 | -12.4 | -3.4 | 80.5* | -0.4 | 52.0 | 49.8*
[O-][n+]1c2ccccc2[n+]([O-])c2cc(O)ccc21 | -13.4 | -4.2 | -20.1 | -25.9 | 92.2* | 4.4 | 63.0* | 110.7*
CCc1cnc(Nc2nc(C(N)Cc3ccc(F)cc3)cs2)nc1 (stereo not drawn) | . | . | . | -5.0 | . | 34.9 | . | .
COc1ccc(C(C(=O)NC(C)(C)C)N(Cc2cccnc2)C(=O)CCC(=O)Nc2cc(C)on2)cc1 (stereo not drawn) | -13.3 | -3.9 | -9.9 | 2.2 | 7.8 | -1.9 | . | .
